Test results reported in ChEMBL document CHEMBL1158347, “Substituted quinazolines, part 3. Synthesis, in vitro antitumor activity and molecular modeling study of certain 2-thieno-4(3H)-quinazolinone analogs” (2009).

What was measured:
Format in all cases: functional
[1] = Growth inhibition of human leukemia cells after 48 hrs; settings: Leukemia cell
Method in brief: (§1)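 NCI in vitro disease-oriented human tumor cell line screen. Compounds passing a one-dose primary assay (MCF-7, NCI-H460, SF-268; pass = growth of any line reduced to 32% or less) were tested on the 60-line panel over a 5-log dose range. Compounds were dissolved in DMSO, with under 1% DMSO in final dilutions, and tested in duplicate at 6×10^4 cells/ml. Cells were incubated at 37 °C in 5% CO2 for 48 h, then diluted 10-fold in saline and counted with a Coulter counter, with counts corrected for dilution. Controls held PBS/DMSO at identical dilutions. GI50 was reported per line and as subpanel/full-panel mean-graph midpoint.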

NSCLC = experiment: Growth inhibition of human NSCLC cells after 48 hrs; method in brief: as §1
[2] = Growth inhibition of human Colon cancer cells after 48 hrs; settings: Cancer cell lines; method in brief: as §1
[3] = Growth inhibition of human CNS cancer cells after 48 hrs; settings: Cancer cell lines; method in brief: as §1
[4] = Growth inhibition of human melanoma cells after 48 hrs; settings: Melanoma cell; method in brief: as §1
[5] = Growth inhibition of human ovarian cancer cells after 48 hrs; settings: Cancer cell lines; method in brief: as §1
[6] = Growth inhibition of human renal cancer cells after 48 hrs; settings: Cancer cell lines; method in brief: as §1
[7] = Growth inhibition of human prostate cancer cells after 48 hrs; settings: Cancer cell lines; method in brief: as §1
[8] = Growth inhibition of human breast cancer cells after 48 hrs; settings: Cancer cell lines; method in brief: as §1
CCRF-CEM = experiment: Growth inhibition of human CCRF-CEM cells after 48 hrs; method in brief: as §1
HL-60(TB) = experiment: Growth inhibition of human HL-60(TB) cells after 48 hrs; settings: HL-60, 48 h
Method in brief: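 NCI 60-cell-line screen over a 5-log dose range. Compounds were dissolved in DMSO, final DMSO under 1%. Duplicate wells were seeded at 6×10^4 cells/ml, with PBS/DMSO vehicle controls at identical dilutions. Cells were incubated 48 h at 37 °C in humidified 5% CO2, diluted 10-fold in saline, and counted by Coulter counter with dilution correction. GI50 read-out.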

K562 = experiment: Growth inhibition of human K562 cells after 48 hrs; settings: K562, 48 h; method in brief: as §1
RPMI-8226 = experiment: Growth inhibition of human RPMI8226 cells after 48 hrs; settings: RPMI-8226, 48 h; method in brief: as §1
SF-539 = experiment: Growth inhibition of human SF539 cells after 48 hrs; settings: SF-539, 48 h; method in brief: as §1
UACC-257 = experiment: Growth inhibition of human UACC257 cells after 48 hrs; settings: UACC-257, 48 h; method in brief: as §1
MCF7 = experiment: Growth inhibition of human MCF7 cells after 48 hrs; settings: MCF7, 48 h; method in brief: as §1
T47D = experiment: Growth inhibition of human T47D cells after 48 hrs; method in brief: as §1
[9] = read-out: LC50 (the source's name)

O=c1c2cc(I)ccc2nc(-c2cccs2)n1O
GI50 [1]: 34.3 µM
TGI [1]: > 100 µM
GI50 (NSCLC): 33.2 µM
TGI (NSCLC): 91.2 µM
GI50 [2]: 45.8 µM
TGI [2]: > 100 µM
GI50 [3]: 33.2 µM
TGI [3]: 94.4 µM
GI50 [4]: 57.3 µM
TGI [4]: 97.1 µM
GI50 [5]: 32.1 µM
TGI [5]: 87.9 µM
GI50 [6]: 49.8 µM
TGI [6]: > 100 µM
GI50 [7]: 39.9 µM
TGI [7]: 98.4 µM
GI50 [8]: 39.4 µM
TGI [8]: > 100 µM

O=c1c2cc(I)ccc2nc(-c2cccs2)n1/N=C/c1ccccc1
GI50 [1]: 63.4 µM
TGI [1]: > 100 µM
GI50 (NSCLC): > 100 µM
TGI (NSCLC): > 100 µM
GI50 [2]: > 100 µM
TGI [2]: > 100 µM
GI50 [3]: > 100 µM
TGI [3]: > 100 µM
GI50 [4]: 90.3 µM
TGI [4]: > 100 µM
GI50 [5]: > 100 µM
TGI [5]: > 100 µM
GI50 [6]: > 100 µM
TGI [6]: > 100 µM
GI50 [7]: > 100 µM
TGI [7]: > 100 µM
GI50 [8]: > 100 µM
TGI [8]: > 100 µM

CC(=O)CC(=O)Nn1c(-c2cccs2)nc2ccc(I)cc2c1=O
GI50 [1]: 38.5 µM
TGI [1]: > 100 µM
GI50 (NSCLC): 27.5 µM
TGI (NSCLC): 86.4 µM
GI50 [2]: 28.1 µM
TGI [2]: 90.9 µM
GI50 [3]: 27.9 µM
TGI [3]: 89.1 µM
GI50 [4]: 37.7 µM
TGI [4]: 85.3 µM
GI50 [5]: 40.9 µM
TGI [5]: 93.6 µM
GI50 [6]: 28.9 µM
TGI [6]: 85.1 µM
GI50 [7]: 20.6 µM
TGI [7]: > 100 µM
GI50 [8]: 24.9 µM
TGI [8]: 82.1 µM

O=c1c2cc(I)ccc2nc(-c2cccs2)n1-c1ccc(S(=O)(=O)Nc2nccs2)cc1
GI50 [1]: 54 µM
TGI [1]: > 100 µM
GI50 (NSCLC): 38.7 µM
TGI (NSCLC): 89.5 µM
GI50 [2]: 44.7 µM
TGI [2]: 94.6 µM
GI50 [3]: 41.4 µM
TGI [3]: 87.7 µM
GI50 [4]: 45.2 µM
TGI [4]: 84.8 µM
GI50 [5]: 46.5 µM
TGI [5]: > 100 µM
GI50 [6]: 34.2 µM
TGI [6]: 84.3 µM
GI50 [7]: 32.9 µM
TGI [7]: > 100 µM
GI50 [8]: 34.8 µM
TGI [8]: 88.3 µM

O=c1c2cc(I)ccc2nc(-c2cccs2)n1NC(=S)Nc1ccccc1
GI50 (CCRF-CEM): 21 µM
TGI (CCRF-CEM): 61 µM
CC50 (CCRF-CEM; [9]): > 100 µM
GI50 (HL-60(TB)): 1 µM
TGI (HL-60(TB)): 22 µM
CC50 (HL-60(TB); [9]): > 100 µM
GI50 (K562): 0.02 µM
LC50 (concentration killing 50% of cells) (K562): 75 µM
TGI (K562): 10 µM
GI50 (RPMI-8226): 19 µM
TGI (RPMI-8226): 52 µM
CC50 (RPMI-8226; [9]): > 100 µM
GI50 (SF-539): 34 µM
TGI (SF-539): > 100 µM
CC50 (SF-539; [9]): > 100 µM
GI50 (UACC-257): 17 µM
LC50 (UACC-257): > 100 µM
TGI (UACC-257): 66 µM
GI50 (MCF7): 29 µM
TGI (MCF7): 88 µM
CC50 (MCF7; [9]): > 100 µM
GI50 (T47D): 3 µM
LC50 (T47D): > 100 µM
TGI (T47D): 17 µM
GI50 [1]: 11.5 µM
TGI [1]: 38.5 µM
GI50 (NSCLC): 24 µM
TGI (NSCLC): 75.2 µM
GI50 [2]: 29.5 µM
TGI [2]: 84 µM
GI50 [3]: 29.2 µM
TGI [3]: 81.4 µM
GI50 [4]: 23.1 µM
TGI [4]: 62.8 µM
GI50 [5]: 21.5 µM
TGI [5]: 77.5 µM
GI50 [6]: 32.5 µM
TGI [6]: 84.8 µM
GI50 [7]: 25.8 µM
TGI [7]: 76.2 µM
GI50 [8]: 19.4 µM
TGI [8]: 60.3 µM
